# Data as given in ChEMBL document CHEMBL2093137, “WHO-TDR NTD Screening”.
# What was measured:
# Onchocerca ochengi = experiment: WHO-TDR: Onchocerciasis; format: functional; parameters: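 at 12.5 µM on microfilariae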
# Procedure, shortened: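 A diverse library of 10,000 compounds from Life Chemicals, filtered for drug-likeness and reactive groups, was screened against whole microfilariae of Onchocerca ochengi or Onchocerca lienalis. These animal pathogens served as stand-ins for the human parasite. Activity is given as percent inhibition and as IC50.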
# [1] = WHO-TDR: Cytotoxicity; format: toxicity, cell-based; details: human, MRC5 cells
# Brugia malayi = experiment: WHO-TDR: Lymphatic Filariasis; format: functional; parameters: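 tested at 10 µM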
# Procedure, shortened: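 A diverse library of 10,000 compounds from Life Chemicals was screened against Brugia malayi microfilariae in a whole-organism assay. The library had been filtered for drug-likeness and reactive groups. Activity is given as percent inhibition and as IC50.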
# Leishmania infantum = experiment: WHO-TDR: Leishmaniasis; format: functional, organism-based, Mus musculus; details: Macrophage
# Procedure, shortened: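 IC50 values describe antiparasitic potency in this whole-organism screen. Leishmania infantum MHOM/MA(BE)/67 amastigotes were tested inside murine peritoneal macrophages against a 10,000-compound diverse Life Chemicals library. A reference drug served as positive control.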
# Schistosoma mansoni = experiment: WHO-TDR: Schistosomiasis; format: functional; parameters: concentration or dose not given beside the values
# Procedure, shortened: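 A diverse library of 10,000 compounds from Life Chemicals, filtered for drug-likeness and reactive groups, was screened against whole larval and/or adult Schistosoma mansoni worms of the Puerto Rican strain. Previously published standard procedures were followed, with a reference drug as positive control. Activity is given as percent inhibition and as IC50.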
# Plasmodium falciparum K1 = experiment: WHO-TDR: Malaria; format: functional, organism-based, Homo sapiens; details: Erythrocyte
# Procedure, shortened: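 Life Chemicals supplied the diverse library of 10,000 compounds, which had been filtered for drug-likeness and reactive groups. Each was screened against the K1 strain of Plasmodium falciparum at its intra-erythrocytic stage in human red blood cells, using previously published standard procedures and a reference drug as positive control. The table reports IC50 for antiplasmodial potency.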
# Trypanosoma cruzi = experiment: WHO-TDR: Chagas disease; format: functional, organism-based, Homo sapiens; details: MRC5
# Procedure, shortened: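 Intracellular amastigotes of the Trypanosoma cruzi Tulahuen CL2 beta-galactosidase strain, grown in MRC-5SV2 human lung fibroblast host cells, were tested in a whole-organism screen. The compounds came from a 10,000-member diverse Life Chemicals library that had been filtered for drug-likeness and reactive groups. Previously published standard procedures were followed, with a reference drug as positive control, and potency is reported as IC50.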
# [2] = test system: Trypanosoma brucei brucei; experiment: WHO-TDR: Human African Trypanosomiasis (HAT); format: functional, organism-based; details: Squib-427
# Procedure, shortened: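 Following previously published standard procedures, with reference drugs as positive controls, a whole-organism assay was run against bloodstream-form Trypanosoma brucei, Squib 427 strain. The compounds, 10,000 in all, came from a diverse Life Chemicals library filtered for drug-likeness and reactive groups. Reported values are IC50 for antiparasitic potency.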
Compound,% Inhibition (Onchocerca ochengi) [%],IC50 [1] [µg/mL],% Inhibition (Brugia malayi) [%],IC50 (Leishmania infantum) [µg/mL],% Inhibition (Schistosoma mansoni) [%],IC50 (Plasmodium falciparum K1) [µg/mL],IC50 (Trypanosoma cruzi) [µg/mL],IC50 [2] [µg/mL]
Cc1ccnc(Nc2ccc(NCCNC(=O)c3ccc(F)cc3Cl)nn2)c1,100,> 12,25,> 12,0,5.9,> 12,4.09
COc1cccc(NC(=O)NCCNc2ccc(Nc3cc(C)ccn3)nn2)c1,100,> 11.8,25,> 11.8,0,9.93,> 11.8,3.82
Cc1ccnc(Nc2ccc(NCCNC(=O)Nc3ccc(F)cc3)nn2)c1,100,> 11.4,0,> 11.4,0,> 11.4,> 11.4,> 11.4
Cc1ccnc(Nc2ccc(NCCNS(=O)(=O)c3ccc(F)cc3)nn2)c1,100,> 12.1,50,3.91,0,12.1,4.13,3.91
COc1ccc(OC)c(S(=O)(=O)NCCNc2ccc(Nc3cc(C)ccn3)nn2)c1,100,> 13.3,50,> 13.3,0,5.13,> 13.3,4.66
Cc1ccnc(Nc2ccc(NCCNS(=O)(=O)c3cccc(Cl)c3)nn2)c1,100,> 12.6,0,> 12.6,0,> 12.6,> 12.6,4.02
Cc1ccnc(Nc2ccc(N3CCN(C(=O)c4ccc(F)cc4)CC3)nn2)c1,0,> 11.8,0,0.381,0,> 11.8,> 11.8,> 11.8
COc1cccc(NC(=O)N2CCN(c3ccc(Nc4cc(C)ccn4)nn3)CC2)c1,100,> 12.6,0,> 12.6,0,9.16,> 12.6,5.21
Cc1ccnc(Nc2ccc(N3CCN(C(=O)Nc4cccc(F)c4)CC3)nn2)c1,100,> 12.2,75,> 12.2,0,> 12.2,> 12.2,5.79
CCc1ccc(NC(=O)N2CCN(c3ccc(Nc4cc(C)ccn4)nn3)CC2)cc1,100,> 12.5,50,> 12.5,0,8.24,> 12.5,> 12.5
CCc1ccc(C(=O)NCCNc2ccc(Nc3cccc(C)n3)nn2)cc1,100,6.22,0,> 11.3,0,3.3,> 11.3,> 11.3
Cc1cccc(Nc2ccc(NCCNC(=O)Nc3ccccc3)nn2)n1,100,10.4,0,> 10.9,0,4.75,> 10.9,> 10.9
COc1cccc(NC(=O)NCCNc2ccc(Nc3cccc(C)n3)nn2)c1,100,> 11.8,0,> 11.8,0,4.98,> 11.8,4.13
Cc1cccc(Nc2ccc(NCCNC(=O)Nc3ccc(F)cc3)nn2)n1,100,> 11.4,0,> 11.4,0,8.36,> 11.4,> 11.4
Cc1ccc(S(=O)(=O)NCCNc2ccc(Nc3cccc(C)n3)nn2)c(C)c1,100,> 12.4,0,8.43,0,> 12.4,3.96,4.01
